Source: PubChem BioAssay
STAT3 act = increases IL-6 driven STAT3 reporter signal. 190,000 compounds, 0.91% hits. activation (% of control), % at 5.6 µM. U3A cells, IL-6 STAT3-luciferase reporter, luminescence; 100% = signal with IL-6 EC80 alone. AID 871;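 active = activation above the screen-wide mean of compound activation plus 3 SD, cut at about 130% in these data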
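Detection: reporter luminescence signal / Assay system: STAT1-lacking human U3A cells, STAT3 luciferase reporter / Incubation: compound pre-incubation 1 h before IL-6, then 6 h stimulation at 37 °C / Control set: IL-6-only high control / Read-out: % activation relative to IL-6 control / Probe or stimulus: Interleukin-6, 33 ng/mL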
STAT1 activator = increases IFN-gamma driven STAT1 reporter signal | NIH 3T3 STAT1-luciferase reporter, luminescence; 100% = IFN-gamma alone, no compound | activation (% of control), % at 5.5 µM | 200,000 compounds, 2.6% hits | AID 932;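 active = activation above the screen-wide mean activation plus 3 SD, cut at about 130% in these data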
FLuc stim CS = firefly luciferase counter-screen for stimulation assays | ATPlite luciferase biochemical, luminescence, 10 min; 0 = ATP-free wells, 1 = DMSO control | activation factor at 10 µM | 200,000 tested, under 10 active;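 active = luciferase activation factor, scaled between plate controls, of at least 2 with compound at 10 µM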
Target sequence (P08659 whole entry, looked up): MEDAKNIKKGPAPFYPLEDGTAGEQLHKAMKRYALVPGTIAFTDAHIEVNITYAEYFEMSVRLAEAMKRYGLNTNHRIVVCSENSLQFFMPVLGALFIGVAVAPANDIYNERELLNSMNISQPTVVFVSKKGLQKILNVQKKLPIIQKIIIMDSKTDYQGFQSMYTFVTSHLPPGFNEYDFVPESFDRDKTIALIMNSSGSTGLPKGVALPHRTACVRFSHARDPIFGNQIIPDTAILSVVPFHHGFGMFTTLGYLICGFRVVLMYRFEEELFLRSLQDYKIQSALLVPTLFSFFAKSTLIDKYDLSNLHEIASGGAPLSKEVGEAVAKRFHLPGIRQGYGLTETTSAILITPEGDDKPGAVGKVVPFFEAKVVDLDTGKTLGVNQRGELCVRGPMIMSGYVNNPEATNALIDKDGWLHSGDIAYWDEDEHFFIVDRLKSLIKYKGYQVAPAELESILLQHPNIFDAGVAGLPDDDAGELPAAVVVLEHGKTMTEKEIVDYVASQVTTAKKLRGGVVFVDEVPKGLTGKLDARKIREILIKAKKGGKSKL
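System: Luciferase/luciferin detection reagent, cell-free biochemical luciferase assay | Medium: PBS buffer for ATP | Dosing: Test compounds dosed from 2 mM stocks in 100% DMSO | Timing: 10 min at ambient temperature | Signal: Luminescence measurement of luciferase light output | Evaluation: Luciferase activation, seen as luminescence increase over controls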
FLuc inhib CS = Photinus pyralis luciferase inhibition counter-screen; P08659; ATPLite firefly luciferase biochemical luminescence, 10 min; inhibition, % at 10 µM; 200,000 compounds, 1.5% hits; AID 1006;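 active = inhibition above about 50% when tested at 10 µM, limit read from the data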
STAT3 inh-1 = reduces IL-6 driven STAT3 reporter signal | inhibition, % at 5.5 µM | 190,000 compounds, 0.89% hits | U3A cells, IL-6 STAT3-luciferase reporter, luminescence; host cell line lacks STAT1;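 active = inhibition above the mean inhibition across all screened compounds plus 3 SD, cut at about 44% in these data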
STAT1 blocker = inhibitors of IFN-gamma induced STAT1 signaling; NIH 3T3 STAT1-luciferase reporter, luminescence; inhibition, % at 5.5 µM; 200,000 compounds, 0.35% hits; AID 920;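 active = inhibition above a set limit, the mean inhibition across all tested compounds plus 3 SD, cut at about 34% in these data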
STAT3 inh-2 = confirmation of STAT3 signaling inhibitors. AID 1265. U3A cells, IL-6 STAT3 luciferase reporter, luminescence; cell line lacks STAT1. shares compounds with STAT3 inh-1. 1,200 compounds, 45% hits. inhibition, % at 5.7 µM;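 active = inhibition above the hit cutoff computed for the primary STAT3 screen, cut at about 44% in these data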
NFkB inh 2 = counter-screen for STAT3 inhibitors: NF-kappaB inhibition; 1,200 compounds, 36% hits; AID 1308; shares compounds with STAT3 inh-1; HEK293T NF-kB luciferase reporter, TNF-alpha induced; inhibition, % at 5.7 µM;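 active = inhibition above the mean of solvent-only control wells plus 3 SD, cutoff set per campaign, cut at about 13% in these data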
STAT1 inh STAT3c = STAT1 inhibition in STAT3 inhibitor counter-screen. NIH 3T3 STAT1-luciferase reporter, IFN-gamma induced, luminescence. 1,200 compounds, 27% hits. inhibition, % at 5.7 µM. shares compounds with STAT3 inh-1. AID 1317;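 active = inhibition above the mean plus 3 SD of solvent-only control wells, limit set per screening run, cut at about 16% in these data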
Hits are given with their value; – = inactive; · = not tested or not shown. In the library only some 4.9% were active in any assay of this set; here they are far more common.

SMILES	STAT3 act	STAT1 activator	FLuc stim CS	FLuc inhib CS	STAT3 inh-1	STAT1 blocker	STAT3 inh-2	NFkB inh 2	STAT1 inh STAT3c
CCSC1=N/C(=C\c2ccc3c(c2)OCO3)C(=O)S1	–	–	–	–	–	–	·	·	·
Nc1cc(-c2ccccc2)nn1Cc1ccc(Cl)cc1	–	–	–	–	49	–	45	–	–
Cc1cccc(Oc2nc(CN3CCOCC3)nc3sc4c(c23)CCCC4)c1	–	–	–	–	–	–	·	·	·
COc1ccc(CCCC(=O)Nc2ccc(F)cc2)cc1	–	–	–	–	–	–	·	·	·
O=C(Nc1ncc2c(n1)-c1ccccc1CC2)C1CC1	–	–	–	–	45	–	–	–	–
C=CCN=C1NN=C(c2cc(C)n(CCOC)c2C)CS1	–	–	–	89	78	–	–	–	–
Cc1ccc(-c2cnc3c(Cl)c(C)nn3c2)cc1	–	–	–	58.1	82.4	–	–	21.6	–
CCN(CC)S(=O)(=O)c1ccc(Oc2ccc(S(=O)(=O)N(CC)CC)cc2)cc1	–	–	–	–	78	–	68	27	26
O=C(NCCN1CCOCC1)c1ccncc1	–	–	–	–	–	–	·	·	·
CC(C)(C)c1ccc(-c2noc(CCC(=O)N3CCOCC3)n2)cc1	–	–	–	83	51	–	–	–	–
CCOc1ccc(NC(=O)c2cnsn2)cc1	–	–	–	61	49	–	–	–	–
CCCc1ccc(-c2ccc(/C=C/C(=O)O)cc2)nc1	–	–	–	86	96	–	94	69	–
O=C(N/N=C/c1cc(Cl)ccc1O)c1ccc(Br)cc1	–	–	–	–	–	–	·	·	·
CCC(=O)Oc1ccc(-c2nc(-c3cccnc3)no2)cc1	–	–	–	61	46	–	–	–	–
N#Cc1cc2c(nc1SCc1ccccc1)CCC2	–	–	–	–	–	–	·	·	·
O=C(CCc1ccccc1)NCCc1nc2ccccc2[nH]1	–	–	–	–	–	–	·	·	·
O=c1c2sc(-c3ccccc3)cc2nc2n1CCC2	–	–	–	55	49	–	–	–	–
Nc1nn(-c2cccc(F)n2)cc1-c1ccc(Cl)cc1	–	–	–	57	58	–	–	–	–
COC(=O)c1ccc(/C=N/OCC(=O)NC2CCCC(C)C2C)cc1 (stereo not given)	–	–	–	–	–	–	·	·	·
Cc1ccc(OC(=O)c2sc(Cl)nc2C)cc1C	–	–	–	–	–	–	·	·	·
COC(=O)c1ccc(CSc2nnc(NC(=O)c3cc4c(s3)CCCC4)s2)cc1	–	–	–	–	–	–	·	·	·
COc1ccccc1NC(=S)NC(NC(=O)CC(C)C)C(Cl)(Cl)Cl (stereo not given)	–	–	–	–	–	–	·	·	·
Cc1ccc(NC(=O)N2CCc3ccccc32)cc1	–	–	–	89.5	55.7	–	–	–	–
O=C(Nc1ccc(S(=O)(=O)NCC2CCCO2)cc1)c1ccc(Cl)cc1[N+](=O)[O-] (stereo not given)	–	–	–	–	–	–	·	·	·
O=C(C1CC1)N1CCC(c2nc(-c3ccc(S(=O)(=O)NCC4CCCO4)cc3)no2)CC1 (stereo not given)	–	–	–	–	51	–	56	15	–
SMILES	STAT3 act	STAT1 activator	FLuc stim CS	FLuc inhib CS	STAT3 inh-1	STAT1 blocker	STAT3 inh-2	NFkB inh 2	STAT1 inh STAT3c
COc1ccc(NC(=O)CSc2ncccc2C(=O)OC(C)C)cc1OC	–	–	–	–	51	–	–	–	17
O=C(COc1ccc2ccccc2c1)Nc1nccs1	–	–	–	84	78	–	–	–	–
Cc1ccc(/C(N)=N/OC(=O)c2cc(-c3ccccc3)nc3ccccc23)cc1	–	–	–	–	–	–	·	·	·
COCCn1c(C)cc(C(=O)CSc2cc(C)c3ccccc3n2)c1C	–	–	–	–	–	–	·	·	·
Nc1nc(Br)c2c(F)cccc2c1-c1ccccc1	–	–	–	–	46	–	–	–	–
Cc1cc(C)n(-c2ccc(C(=O)Nc3cccc(S(=O)(=O)N4CCCC4)c3)cc2)n1	–	–	–	–	44	–	–	–	–
O=C(CC(Nc1ccccc1)c1ccc(F)cc1)c1ccccc1 (stereo not given)	–	–	–	–	–	–	·	·	·
COc1c(C)cc(NC(=O)c2ccc3c(c2)NC(=O)CO3)cc1C	–	–	–	–	45	–	–	–	–
COCCCNC(=S)NCCNc1nc2c(C)c(C)ccc2cc1C#N	–	–	–	–	–	–	·	·	·
COc1ccc(C2CC(c3ccccc3)=NN2C(=O)COC(=O)c2nc3nc(C)cc(C)n3n2)cc1 (stereo not given)	–	–	–	–	–	–	·	·	·
COc1ccc(/C=N/NC(=O)CC(=O)NC2CCCCC2)cc1	–	–	–	–	–	–	·	·	·
c1ccc(-c2nnc(NC3=NCCC3)o2)cc1	–	–	–	66	44	–	–	–	–
CCCN1C(=O)COc2ccc(-c3n[nH]c(=O)c4ccccc34)cc21	–	–	–	–	–	–	·	·	·
CCN(CC)c1ccc2cc(NC(=O)CCC(=O)O)c(=O)oc2c1	–	–	–	–	70.0	–	64.7	29.2	28.2
CCOC(=O)C1CCN(C(=O)C(C)N(c2ccc(Oc3ccccc3)cc2)S(C)(=O)=O)CC1 (stereo not given)	–	–	–	–	49	–	–	–	–
CCN(CC)S(=O)(=O)c1ccc(N=Cc2c(C)c(C#N)c(=O)n(C)c2O)cc1	–	–	–	–	–	–	·	·	·
CS(=O)(=O)N1CCCC(c2nc(-c3ccc(S(=O)(=O)NCc4ccccc4)cc3)no2)C1 (stereo not given)	–	–	–	–	66	–	72	26	22
O=C(Nc1ccc(Cl)c(S(=O)(=O)N2CCOCC2)c1)c1ccc(OCC2CCCO2)cc1 (stereo not given)	–	–	–	–	54.3	–	61.0	21.6	–
COc1ccc(C(=O)Nc2ccc(N3CCOCC3)cc2)cc1S(=O)(=O)NC1CCCC1	–	–	–	–	–	–	·	·	·
CCOC(=O)c1c(C)[nH]c(C2=NNC(=Nc3ccc(OCC)cc3)SC2)c1C	–	–	–	–	60	–	–	–	–
O=C(COC(=O)c1cc(=O)[nH]c(=O)[nH]1)Nc1cccc(S(=O)(=O)N2CCOCC2)c1	–	–	–	–	–	–	·	·	·
C=CCn1c(C)cc(C(=O)Cn2ncc(Cl)c(Cl)c2=O)c1C	–	–	–	–	–	–	·	·	·
COc1ccc(C(=O)NCC(=O)OCC(=O)NCCC2=CCCCC2)cc1	–	–	–	–	–	–	·	·	·
CC(=O)c1c(C)[nH]c(C(=O)COc2cc(C)ccc2C(C)C)c1C	–	–	–	–	68.1	–	72.7	21.3	22.0
COc1ccc(N=C/C=C2\C=C(c3ccccc3)OC(C)(C)O2)cc1	–	–	–	–	48.3	–	–	–	–
NC(=O)c1ccsc1NC(=O)COC(=O)Cc1cccc2ccccc12	–	–	–	–	75.1	–	74.3	18.5	20.2
